Source: PMC1182329 (Nucleic Acids Research, 2005)
Like-named read-outs stand apart in the source and are kept apart here.

Key:
TAR-RNA = assay: Gel retardation assay; type: binding, HIV-1; conditions: compared with PNATAR–penetratin and PNATAR–tat conjugates; data not shown
[1] = tested on: VSV-G pseudotyped HIV-1 virions; conditions: 1 h
CEM cells = assay: Uptake kinetics with 125I-labeled conjugates; type: cell-based; conditions: slope of Hill plot of uptake data, 125I-labeled conjugate, room temperature, 30 s
Outline: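 125I-labeled conjugate purified by gel filtration and C18 reverse phase, quantified at A260, and specific radioactivity set with unlabeled conjugate. 1 × 10^6 CEM cells exposed to varying concentrations at room temperature for 30 s, then filtered on glass fiber, washed with PBS. Internalized conjugate measured by gamma counting from specific radioactivity; nH taken from Hill plot slope.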

[2] = tested on: VSV-G pseudotyped HIV-1 in CEM cells

| Molecule | binding pattern to TAR-RNA in gel shift assay (TAR-RNA) | IC50 [1] | Hill coefficient (nH) of uptake (CEM cells) | inhibition of HIV-1 replication [2] | inhibition of HIV-1 replication (words) [2] | IC50 ([2]; VSV-G pseudotyped in CEM cells, 48 h) | IC50 ([2]; read-out: Antiviral efficacy IC50) |
| --- | --- | --- | --- | --- | --- | --- | --- |
| Ac-Cys-TCC-CAG-GCT-CAG-ATC-T [PNATAR] | same binding pattern | – | – | – | – | – | – |
| CC(=O)N[C@@H](CSSC[C@H](N)C(=O)NCC(=O)N[C@@H](CCCNC(=N)N)C(=O)N[C@@H](CCCCN)C(=O)N[C@@H](CCCCN)C(=O)N[C@@H](CCCNC(=N)N)C(=O)N[C@@H](CCCNC(=N)N)C(=O)N[C@@H](CCC(N)=O)C(=O)N[C@@H](CCCNC(=N)N)C(=O)N[C@@H](CCCNC(=N)N)C(=O)N[C@@H](CCCNC(=N)N)C(=O)N1CCC[C@H]1C(=O)N1CCC[C@H]1C(=O)N[C@@H](CCC(N)=O)C(=O)O)C(=O)NCCN(CC(=O)NCCN(CC(=O)NCCN(CC(=O)NCCN(CC(=O)NCCN(CC(=O)NCCN(CC(=O)NCCN(CC(=O)NCCN(CC(=O)NCCN(CC(=O)NCCN(CC(=O)NCCN(CC(=O)NCCN(CC(=O)NCCN(CC(=O)NCCN(CC(=O)NCCN(CC(=O)NCCN(CC(N)=O)C(=O)Cn1cc(C)c(=O)[nH]c1=O)C(=O)Cn1ccc(N)nc1=O)C(=O)Cn1cc(C)c(=O)[nH]c1=O)C(=O)Cn1cnc2c(N)ncnc21)C(=O)Cn1cnc2c(=O)[nH]c(N)nc21)C(=O)Cn1cnc2c(N)ncnc21)C(=O)Cn1ccc(N)nc1=O)C(=O)Cn1cc(C)c(=O)[nH]c1=O)C(=O)Cn1ccc(N)nc1=O)C(=O)Cn1cnc2c(=O)[nH]c(N)nc21)C(=O)Cn1cnc2c(=O)[nH]c(N)nc21)C(=O)Cn1cnc2c(N)ncnc21)C(=O)Cn1ccc(N)nc1=O)C(=O)Cn1ccc(N)nc1=O)C(=O)Cn1ccc(N)nc1=O)C(=O)Cn1cc(C)c(=O)[nH]c1=O [PNATAR–tat-peptide] | – | 37 nM | – | – | – | – | – |
| CC[C@H](C)[C@H](NC(=O)[C@H](CCCCN)NC(=O)[C@@H](NC(=O)[C@H](CCC(N)=O)NC(=O)[C@H](CCCNC(=N)N)NC(=O)[C@@H](N)CSSC[C@H](NC(C)=O)C(=O)NCCN(CC(=O)NCCN(CC(=O)NCCN(CC(=O)NCCN(CC(=O)NCCN(CC(=O)NCCN(CC(=O)NCCN(CC(=O)NCCN(CC(=O)NCCN(CC(=O)NCCN(CC(=O)NCCN(CC(=O)NCCN(CC(=O)NCCN(CC(=O)NCCN(CC(=O)NCCN(CC(=O)NCCN(CC(N)=O)C(=O)Cn1cc(C)c(=O)[nH]c1=O)C(=O)Cn1ccc(N)nc1=O)C(=O)Cn1cc(C)c(=O)[nH]c1=O)C(=O)Cn1cnc2c(N)ncnc21)C(=O)Cn1cnc2c(=O)[nH]c(N)nc21)C(=O)Cn1cnc2c(N)ncnc21)C(=O)Cn1ccc(N)nc1=O)C(=O)Cn1cc(C)c(=O)[nH]c1=O)C(=O)Cn1ccc(N)nc1=O)C(=O)Cn1cnc2c(=O)[nH]c(N)nc21)C(=O)Cn1cnc2c(=O)[nH]c(N)nc21)C(=O)Cn1cnc2c(N)ncnc21)C(=O)Cn1ccc(N)nc1=O)C(=O)Cn1ccc(N)nc1=O)C(=O)Cn1ccc(N)nc1=O)C(=O)Cn1cc(C)c(=O)[nH]c1=O)[C@@H](C)CC)C(=O)N[C@@H](Cc1c[nH]c2ccccc12)C(=O)N[C@@H](Cc1ccccc1)C(=O)N[C@@H](CCC(N)=O)C(=O)N[C@@H](CC(N)=O)C(=O)N[C@@H](CCCNC(=N)N)C(=O)N[C@@H](CCCNC(=N)N)C(=O)N[C@@H](CCSC)C(=O)N[C@@H](CCCCN)C(=O)N[C@@H](Cc1c[nH]c2ccccc12)C(=O)N[C@@H](CCCCN)C(=O)N[C@@H](CCCCN)C(=O)O [PNATAR–penetratin] | – | 28 nM | 1.8 | ~50% | did not inhibit | 800 nM | 800 nM |
